Structures are written as SMILES. The source made the active and inactive calls. No cut-off for these calls is given here. Some results are limits rather than exact numbers.

The test system of experiment [1] is HeLa. The experiment can be described thus: Cytostatic activity against human HeLa cells measured after 24 hrs by MTT assay. The experiment is classed as functional, cell-based. In outline:
(§1)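 Cells seeded at 4 × 10³/well for 24 h runs and for PC-3, or 2 × 10³/well for MCF-7 and HeLa 48 h runs, and attached overnight. Medium replaced with compound-containing medium for 24 or 48 h. MTT (4 mg mL⁻¹) added for the final 3 h, formazan dissolved in DMSO, absorbance read at 570 nm (reference 660 nm). IC₅₀ calculated from at least three independent experiments in duplicate, mean ± SE.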
(Tetrazolium assays rely on reduction of a dye to a coloured formazan, in cell work by metabolically active cells.)

For experiment [2], the system named is MCF7. The experiment in a line: Antiproliferative activity against human MCF7 cells assessed as reduction in cell viability after 48 hrs by MTT assay. The class given is functional, cell-based. In outline:
as §1

The nature of experiment [3]: Cytotoxicity against human HDFa cells assessed as reduction in cell viability after 48 hrs by MTT assay. The experiment is classed as cell-based. The method, boiled down: as §1
The test system of experiment [4] is HeLa. The experiment in a line: Cell cycle arrest in human HeLa cells assessed as reduction in cell population at S phase at 2.4 to 7.2 uM after 24 hrs by propidium iodide staining based flow cytometric analysis. The experiment is classed as functional. For orientation: In flow cytometry, cells or beads pass a laser one at a time.
Experiment [5] has as its system PC-3. The experiment can be described thus: Antiproliferative activity against human PC3 cells assessed as reduction in cell viability after 24 hrs by MTT assay. The class given is functional, cell-based. The following applies: PC-3, 24 h. In outline: as §1
Experiment [6] is described as follows: Cytotoxicity against human HDFa cells assessed as reduction in cell viability after 24 hrs by MTT assay. The experiment is classed as cell-based. In outline:
as §1

The subject of experiment [7] is PC-3. The experiment can be described thus: Antiproliferative activity against human PC3 cells assessed as reduction in cell viability after 48 hrs by MTT assay. The following applies: PC-3, 48 h. The class given is functional, cell-based. In outline:
as §1

Experiment [8] deals with HeLa. The experiment can be described thus: Induction of cell cycle arrest in human HeLa cells assessed as accumulation of cells at G0/G1 phase 2.4 to 7.2 uM after 24 hrs by propidium iodide staining based flow cytometric analysis (reference value: 44%). The experiment is classed as functional.
Experiment [9] has as its system HeLa. The experiment can be described thus: Antiproliferative activity against human HeLa cells assessed as reduction in cell viability after 48 hrs by MTT assay. The class given is functional, cell-based. In outline:
as §1

The test system of experiment [10] is MCF7. The experiment in a line: Cytostatic activity against human MCF7 cells measured after 24 hrs by MTT assay. The experiment is classed as functional, cell-based. In outline: as §1
The subject of experiment [11] is HeLa. The experiment can be described thus: Antiproliferative activity against human HeLa cells assessed as reduction in cell viability after 24 hrs by MTT assay. The class given is functional, cell-based. The method, boiled down:
as §1

Experiment [12] deals with MCF7. The experiment in a line: Antiproliferative activity against human MCF7 cells assessed as reduction in cell viability after 24 hrs by MTT assay. The class given is functional, cell-based. The following applies: for IC50: MCF7, 24 h. The method, boiled down: as §1
Experiment [13] concerns HeLa. The experiment can be described thus: Cell cycle arrest in human HeLa cells assessed as reduction in cell population at G2/M phase at 2.4 to 7.2 uM after 24 hrs by propidium iodide staining based flow cytometric analysis. The class given is functional.
Experiment [14] relates to PC-3. The experiment can be described thus: Cytostatic activity against human PC3 cells measured after 24 hrs by MTT assay. The experiment is classed as functional, cell-based. The method, boiled down:
as §1

For experiment [15], the system named is HeLa. The experiment can be described thus: Induction of cell cycle arrest in human HeLa cells assessed as accumulation of cells at G0/G1 phase after 24 hrs by propidium iodide staining based flow cytometric analysis. The class given is functional.
Experiment [16] concerns MCF7. The experiment can be described thus: Induction of cell cycle arrest in human MCF7 cells assessed as accumulation of cells at S phase at 8.7 uM after 24 hrs by Propidium iodide staining based flow cytometric analysis (reference value: 23.75 +/- 1.87%). The experiment is classed as functional.
For experiment [17], the system named is MCF7. The experiment can be described thus: Induction of cell cycle arrest in human MCF7 cells assessed as accumulation of cells at G2/M phase at 2.9 uM after 24 hrs by Propidium iodide staining based flow cytometric analysis (reference value: 27 +/- 2.97%). The class given is functional.
For experiment [18], the system named is MCF7. The experiment in a line: Induction of cell cycle arrest in human MCF7 cells assessed as accumulation of cells at G0/G1 phase at 2.9 uM after 24 hrs by Propidium iodide staining based flow cytometric analysis (reference value: 47.8 +/- 0.42%). The class given is functional.
In experiment [19] the test system is MCF7. The experiment in a line: Induction of cell cycle arrest in human MCF7 cells assessed as accumulation of cells at G0/G1 phase at 8.7 uM after 24 hrs by Propidium iodide staining based flow cytometric analysis (reference value: 47.8 +/- 0.42%). The class given is functional.
For experiment [20], the system named is MCF7. The experiment in a line: Induction of cell cycle arrest in human MCF7 cells assessed as accumulation of cells at S phase at 2.9 uM after 24 hrs by Propidium iodide staining based flow cytometric analysis (reference value: 23.75 +/- 1.87%). The class given is functional.
Experiment [21] deals with MCF7. The experiment in a line: Induction of cell cycle arrest in human MCF7 cells assessed as accumulation of cells at G2/M phase at 8.7 uM after 24 hrs by Propidium iodide staining based flow cytometric analysis (reference value: 27 +/- 2.97%). The experiment is classed as functional.
The test system of experiment [22] is HeLa. The experiment in a line: Cell cycle arrest in human HeLa cells assessed as accumulation of cells at G2/M phase at 8.7 uM after 24 hrs by propidium iodide staining based flow cytometric analysis. The experiment is classed as functional.
Experiment [23] concerns HeLa. The experiment in a line: Cell cycle arrest in human HeLa cells assessed as accumulation of cells at S phase at 8.7 uM after 24 hrs by propidium iodide staining based flow cytometric analysis. The class given is functional.

As for `CC(=O)c1c(O)c(C)c(O)c2c1OC1=Cc3c(c(C)nn3C)C(=O)[C@]12C`, the result in the experiment with HeLa [1], in the experiment with MCF7 [10] and in the experiment with PC-3 [14] was inactive. The half-maximal inhibitory concentration (IC50) (in general, the concentration needed to halve the response being measured) in the experiment on MCF7 [2] (Homo sapiens, MCF7, 48 h) was over 10 µM; in [3] it was over 10 µM; in the experiment on PC-3 [5], over 10 µM; in [6], over 10 µM; in the experiment on PC-3 [7], over 10 µM; with HeLa [9] (Homo sapiens, HeLa, 48 h) it was 1.2 µM. Also, the IC50 with HeLa [11] was 2.7 µM; with MCF7 [12], over 10 µM. The result in the experiment with HeLa [4] and with HeLa [13] was Active. In addition, the Activity in the experiment on HeLa [8] is recorded as 51 - 65%.
With `CC(=O)c1c(O)c(C)c(O)c2c1OC1=Cc3c(c(C)nn3-c3ccc(C)cc3)C(=O)[C@]12C`, the inhibition entry in the experiment on MCF7 [2] and with MCF7 [12] was “inactive” each time.
`CC(=O)c1c(O)c(C)c(O)c2c1OC1=Cc3c(c(C)nn3-c3ccc(Cl)c(Cl)c3)C(=O)[C@]12C`: the inhibition entry in the experiment with MCF7 [2] and with MCF7 [12] was “inactive” throughout.
As to `CC(=O)c1c(O)c(C)c(O)c2c1OC1=Cc3c(c(C)nn3-c3ccc(F)cc3)C(=O)[C@]12C`, the inhibition result in the experiment on MCF7 [2] and in the experiment with MCF7 [12] was “inactive” throughout.
As for `CC(=O)c1c(O)c(C)c(O)c2c1OC1=Cc3c(c(C)nn3-c3ccccc3)C(=O)[C@]12C`, the inhibition result in the experiment with MCF7 [2] and with MCF7 [12] was “inactive” throughout.
In the case of `COc1ccc(-n2nc(C)c3c2C=C2Oc4c(C(C)=O)c(O)c(C)c(O)c4[C@]2(C)C3=O)cc1`, the inhibition result in the experiment on MCF7 [2] and in the experiment with MCF7 [12] was “inactive” each time.
For `CC(=O)c1c(O)c(C)c(O)c2c1OC1=Cc3c(c(C)nn3C)C(=O)C12C` (racemic), the result in the experiment with HeLa [1], with MCF7 [10] and in the experiment on PC-3 [14] was inactive. For the same compound, the IC50 was over 10 µM in the experiment with MCF7 [2] (Homo sapiens, MCF7, 48 h); over 10 µM in [3]; over 10 µM with PC-3 [5]; over 10 µM in experiment [6]; over 10 µM in the experiment with PC-3 [7]; 1.1 µM in the experiment on HeLa [9] (Homo sapiens, HeLa, 48 h). In addition, the IC50 in the experiment with HeLa [11] was 2.7 µM; in the experiment with MCF7 [12], over 10 µM. Further, the result with HeLa [4] and in the experiment on HeLa [13] was Active. Besides, the Activity in the experiment on HeLa [8] was 51 - 65%; with HeLa [15] it was “Dose-dependent effect”.
As to `CC(=O)c1c(O)c(C)c(O)c2c1OC1=Cc3c(c(C)nn3-c3ccc(C)cc3)C(=O)C12C` (racemic), the inhibition result with MCF7 [2] and with MCF7 [12] was “inactive” each time.
On to `CC(=O)c1c(O)c(C)c(O)c2c1OC1=Cc3c(c(C)nn3-c3ccc(Cl)c(Cl)c3)C(=O)C12C` (racemic), for which the inhibition entry with MCF7 [2] and in the experiment with MCF7 [12] was “inactive” throughout.
Take `CC(=O)c1c(O)c(C)c(O)c2c1OC1=Cc3c(c(C)nn3-c3ccc(F)cc3)C(=O)C12C` (racemic): the inhibition result with MCF7 [2] and in the experiment on MCF7 [12] was “inactive” throughout.
As for `CC(=O)c1c(O)c(C)c(O)c2c1OC1=Cc3c(c(C)nn3-c3ccccc3)C(=O)C12C` (racemic), the inhibition result with MCF7 [2] and with MCF7 [12] was “inactive” throughout.
Consider `COc1ccc(-n2nc(C)c3c2C=C2Oc4c(C(C)=O)c(O)c(C)c(O)c4C2(C)C3=O)cc1` (racemic), for which the inhibition entry in the experiment on MCF7 [2] and in the experiment on MCF7 [12] was “inactive” in each case.
Turning to `CC(=O)c1c(O)c(C)c(O)c2c1OC1=CC(=O)C(C(C)=O)C(=O)C12C` (stereo in doubt; (+)-1) [listing 1 of 2 here], the IC50 in the experiment on MCF7 [2] (mcf7) fell in the range of 10 to 75.7 µM; in the experiment with HeLa [9] (hela), 10 to 23.7 µM. Moreover, the Activity turned out to be 22.4% with MCF7 [16]; 28.8% with MCF7 [17]; 46% in the experiment on MCF7 [18]; 50.6% in the experiment on MCF7 [19]; 23% with MCF7 [20]; 24.8% in the experiment with MCF7 [21].
For `CC(=O)c1c(O)c(C)c(O)c2c1OC1=CC(=O)C(C(C)=O)C(=O)C12C` (stereo in doubt; (+)-1) [listing 2 of 2 here], the result with HeLa [22] and in the experiment with HeLa [23] was Active.
As for `CC(=O)c1c(O)c(C)c(O)c2c1OC1=CC(=O)C(C(C)=O)C(=O)C12C` (stereo in doubt; (-)-1) [listing 1 of 2 here], the IC50 in the experiment with MCF7 [2] (Homo sapiens, MCF7, 48 h) was over 10 µM; in [3] it was over 10 µM; in the experiment on PC-3 [5] it was over 10 µM; in [6], over 10 µM; in the experiment with PC-3 [7], over 10 µM; in the experiment with HeLa [9] (Homo sapiens, HeLa, 48 h) it was over 10 µM. For the same compound, the IC50 with HeLa [11] and in the experiment on MCF7 [12] was over 10 µM throughout. For the same compound, the Activity with MCF7 [16] amounted to 20.6%; in the experiment with MCF7 [17], 28.25%; in the experiment on MCF7 [18] it was 46.95%; in the experiment with MCF7 [19], 52.35%; with MCF7 [20] it was 22.9%; in the experiment with MCF7 [21] it was 24.95%.
In the case of `CC(=O)c1c(O)c(C)c(O)c2c1OC1=CC(=O)C(C(C)=O)C(=O)C12C` (stereo in doubt; (-)-1) [listing 2 of 2 here], the outcome with HeLa [22] and in the experiment with HeLa [23] was Active.
